What was measured:
[1] = biological target: Muscarinic acetylcholine receptor; assay: In vitro binding affinity for muscarinic receptor by displacing [3H]quinuclidinyl benzilate binding on rat brain homogenate; assay type: tissue-based
How it was run: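 Two concentration–response curves, five concentrations covering 3 decades, triplicates. IC50 estimated from hand-drawn log concentration–response curves and converted to Ki with Cheng–Prusoff equation.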

[2] = biological target: T1, Muscarinic acetylcholine receptor M1 (Rattus norvegicus, UniProt P08482); assay: M1 agonist activity estimated by rat superior cervical ganglion depolarization; assay type: functional, tissue-based
T1 sequence (P08482 whole entry): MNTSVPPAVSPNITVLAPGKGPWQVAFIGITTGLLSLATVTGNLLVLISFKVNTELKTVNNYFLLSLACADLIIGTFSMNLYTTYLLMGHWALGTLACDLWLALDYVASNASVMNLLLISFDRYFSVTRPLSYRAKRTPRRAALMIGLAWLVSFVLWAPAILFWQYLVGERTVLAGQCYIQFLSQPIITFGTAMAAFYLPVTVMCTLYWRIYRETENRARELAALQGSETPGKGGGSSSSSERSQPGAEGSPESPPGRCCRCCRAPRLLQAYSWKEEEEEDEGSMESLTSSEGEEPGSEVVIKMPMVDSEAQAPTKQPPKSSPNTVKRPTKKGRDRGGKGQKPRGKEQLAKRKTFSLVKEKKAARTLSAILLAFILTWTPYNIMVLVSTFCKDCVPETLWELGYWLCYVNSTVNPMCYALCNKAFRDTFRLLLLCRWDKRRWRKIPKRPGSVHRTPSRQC

[3] = biological target: Muscarinic acetylcholine receptor; assay: In vitro binding affinity for muscarinic receptor by displacing [3H]quinuclidinyl benzilate binding on rat brain stem homogenate.; assay type: tissue-based
How it was run: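 Two full curves, five test concentrations over 3 decades in triplicate. Hand-drawn log curves gave IC50; Ki by Cheng–Prusoff.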

[4] = biological target: Muscarinic acetylcholine receptor; assay: In vitro binding affinity for muscarinic receptor by displacing [3H]oxotremorine-M binding on rat brain homogenate.; assay type: tissue-based
How it was run: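 Duplicate full curves of five drug concentrations over 3 decades, triplicate points. IC50 taken from hand-drawn log curves; Ki via Cheng–Prusoff.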

[5] = biological target: T1, Muscarinic acetylcholine receptor M1; assay: In vitro binding affinity for muscarinic M1 receptor by displacing [3H]pirenzepine binding on rat brain homogenate.; assay type: tissue-based
How it was run: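 Two complete curves, five test concentrations spanning 3 decades, each in triplicate. IC50 read from hand-drawn log concentration–response curves, converted to Ki by Cheng–Prusoff.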

Rattus norvegicus [6] = species: Rattus norvegicus; assay: Ratio of binding affinity at [3H]quinuclidinyl benzilate binding on rat brain homogenate to [3H]- Oxotremorine-M binding on rat brain homogenate; assay type: functional
How it was run: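 Ago ratio computed as Ki from [³H]QNB binding to whole rat brain homogenate divided by Ki from [³H]oxotremorine-M binding to whole rat brain homogenate.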

[7] = biological target: Muscarinic acetylcholine receptor M3 (Cavia porcellus)
[8] = biological target: Muscarinic acetylcholine receptor M2 (Cavia porcellus); assay: M2 agonist activity estimated by depression of isolated guinea pig left atrium
Rattus norvegicus [9] = species: Rattus norvegicus; assay: Ratio of binding affinity at [3H]quinuclidinyl benzilate binding on rat brain stem homogenate to [3H]pirenzepine binding on rat brain homogenate
[10] = biological target: Muscarinic acetylcholine receptor M2 (Mus musculus) (UniProt Q9ERZ4); assay: In vivo determination of peripheral M2 receptor mediated tremor, cholinergic side effect
[11] = biological target: Muscarinic acetylcholine receptor M2 (Mus musculus) (UniProt Q9ERZ4); assay: In vivo determination of peripheral M2 receptor mediated salivation, cholinergic side effect
[12] = biological target: Muscarinic acetylcholine receptor M2 (Mus musculus) (UniProt Q9ERZ4); assay: In vivo determination of peripheral M2 receptor mediated hypothermia, cholinergic side effect

Ki [1] [µM] | Ki [3] [µM] | Ki [4] [µM] | Ki [5] [µM] | Ratio (Rattus norvegicus [6]) | Ratio (Rattus norvegicus [9]) | Compound | EC50 [2] [µM] | EC50 [7] [µM] | EC50 [8] [µM] | ED50 [10] [µmol/kg] | ED50 [11] [µmol/kg] | ED50 [12] [µmol/kg]
– | – | 0.318 | 1.7 | – | – | CCn1nncc1C1=CCCN(C)C1 | – | – | – | – | – | –
– | – | 5.4 | 24 | – | – | CN1CCC=C(c2nnnn2C)C1 | – | – | – | – | – | –
0.047 | 0.038 | 0.0026 | 0.015 | 18 | 2.5 | CCCn1ncc(C2=CCCN(C)C2)n1 | – | – | – | – | – | –
0.27 | 0.21 | 0.0061 | 0.077 | 44 | 2.7 | CCCn1ncc(C2=CCCNC2)n1 | – | – | – | – | – | –
0.13 | 0.11 | 0.016 | 0.026 | 8.1 | 4.2 | CCCCCn1nnc(C2=CCCN(C)C2)n1 | – | – | – | – | – | –
0.041 | 0.022 | 0.0016 | 0.0077 | 26 | 2.9 | C#CCn1ncc(C2=CCCN(C)C2)n1 | – | – | – | – | – | –
0.57 | 0.09 | 0.00034 | 0.5 | 1700 | 0.2 | Cn1ncc(C2=CCCNC2)n1 | – | – | – | – | – | –
0.1 | 0.18 | 0.0028 | 0.057 | 36 | 3.2 | CCCn1nnc(C2=CCCN(C)C2)n1 | – | – | – | – | – | –
0.14 | 0.046 | 0.013 | 0.021 | 11 | 2.2 | C=CCn1nnc(C2=CCCN(C)C2)n1 | – | – | – | – | – | –
– | – | 0.033 | 0.04 | – | – | C=Cn1ncc(C2=CCCN(C)C2)n1 | – | – | – | – | – | –
0.25 | 0.13 | 0.0049 | 0.1 | 51 | 1.3 | CCCCn1ncc(C2=CCCNC2)n1 | – | – | – | – | – | –
0.23 | 0.09 | 0.092 | 0.12 | 2.5 | 0.8 | C=Cn1nnc(C2=CCCN(C)C2)n1 | – | – | – | – | – | –
– | – | 0.99 | 0.77 | – | – | CCn1cc(C2=CCCN(C)C2)nn1 | – | – | – | – | – | –
0.043 | 0.032 | 0.0047 | 0.0063 | 9.1 | 5.1 | C=CCn1ncc(C2=CCCN(C)C2)n1 | – | – | – | – | – | –
0.081 | 0.22 | 0.005 | 0.037 | 16 | 5.9 | CCCCn1nnc(C2=CCCN(C)C2)n1 | – | – | – | – | – | –
0.23 | 0.1 | 0.0045 | 0.044 | 51 | 2.3 | C#CCn1nnc(C2=CCCN(C)C2)n1 | – | – | – | – | – | –
0.79 | 0.23 | 0.0061 | 0.25 | 130 | 0.9 | CN1CCC=C(c2nnn(C)n2)C1 | – | – | – | – | – | –
0.53 | 0.27 | 0.085 | 0.084 | 6.2 | 3.2 | CC(C)n1nnc(C2=CCCN(C)C2)n1 | – | – | – | – | – | –

The remaining lines, values behind:

Compound | Ki [1] [µM] | Ki [3] [µM] | Ki [4] [µM] | Ki [5] [µM] | Ratio (Rattus norvegicus [6]) | Ratio (Rattus norvegicus [9]) | EC50 [2] [µM] | EC50 [7] [µM] | EC50 [8] [µM] | ED50 [10] [µmol/kg] | ED50 [11] [µmol/kg] | ED50 [12] [µmol/kg]
CCn1ncc(C2=CCCN(C)C2)n1 | 0.11 | 0.061 | 0.0017 | 0.024 | 65 | 2.5 | > 1.2 | 0.94 | > 51 | – | – | –
C=CCn1ncc(C2CCCNC2)n1 (racemic) | – | – | – | – | 36 | 3 | – | – | – | > 350 | 320 | > 350
C=CCn1ncc(C2CCCNC2)n1 (stereo in doubt; (-)-15b) [listing 1 of 2 here] | – | – | – | – | 14 | 1.8 | – | – | – | > 130 | > 130 | > 130
CCN1CCC=C(c2nnn(CC)n2)C1 | – | – | 0.078 | 0.14 | – | – | – | – | – | – | – | –
C=CCn1ncc(C2CCCNC2)n1 (single isomer, unassigned; (+)) [listing 1 of 2 here] | 0.19 | 0.33 | 0.045 | 0.21 | – | – | > 3.4 | 4.3 | 0.68 | – | – | –
CCCCN1CCC=C(c2nnn(CC)n2)C1 | – | – | 0.34 | 1.4 | – | – | – | – | – | – | – | –
CCn1nnc(C2=CCCN(C(C)C)C2)n1 | – | – | 0.3 | 0.27 | – | – | – | – | – | – | – | –
C#CCn1ncc(C2=CC(C)CNC2)n1 (stereo unspecified) | – | – | 0.031 | 0.03 | – | – | – | – | – | – | – | –
C#CCn1ncc(C2CCCNC2)n1 (stereo in doubt; (-)-15c) [listing 1 of 2 here] | – | – | – | – | 35 | 0.2 | – | – | – | 41 | 20 | 11
C#CCn1ncc(C2CCCNC2)n1 (stereo in doubt; (-)-15c) [listing 2 of 2 here] | 0.27 | – | 0.0078 | 0.14 | – | – | – | – | – | – | – | –
C=CCn1ncc(C2CCCNC2)n1 (stereo in doubt; (-)-15b) [listing 2 of 2 here] | 0.53 | 0.31 | 0.037 | 0.17 | – | – | > 2.5 | – | 0.84 | – | – | –
CN1CCC=C(c2cnn(C)n2)C1 | 0.28 | 0.16 | 0.00078 | 0.035 | 360 | 4.5 | ≥ 0.43 | 0.13 | – | – | – | –
CC1CC=C(c2nnn(C)n2)CN1 (stereo unspecified) | – | – | 0.18 | 0.9 | – | – | – | – | – | – | – | –
CCCCCCn1nnc(C2=CCCN(C)C2)n1 | 0.1 | 0.22 | 0.052 | 0.032 | 1.9 | 6.9 | – | – | – | – | – | –
CN1CCCC(c2nnn(C)n2)C1 (racemic) | – | – | 1.2 | 4.8 | – | – | – | – | – | – | – | –
CC1C=C(c2nnn(C)n2)CNC1 (stereo unspecified) | – | – | 0.069 | 0.18 | – | – | – | – | – | – | – | –

Compound | Ki [1] [µM] | Ki [3] [µM] | Ki [4] [µM] | Ki [5] [µM] | Ratio (Rattus norvegicus [6]) | Ratio (Rattus norvegicus [9]) | EC50 [2] [µM] | EC50 [7] [µM] | EC50 [8] [µM] | ED50 [10] [µmol/kg] | ED50 [11] [µmol/kg] | ED50 [12] [µmol/kg]
CCn1nnc(C2=CCCN(C)C2)n1 [ALVAMELINE] | 0.43 | 0.34 | 0.0092 | 0.036 | – | – | ≥ 2 | – | – | > 120 | > 120 | > 120
C#CCn1ncc(C2CCCNC2)n1 (racemic) [listing 1 of 2 here] | – | – | – | – | 130 | 1.5 | – | – | – | 54 | 8.1 | 10
CCn1nnc(C2CCCNC2)n1 (racemic) | – | – | 0.23 | 1.1 | – | – | – | – | – | – | – | –
Cn1nnc(C2CCCNC2)n1 (racemic) | – | – | 0.033 | 2.3 | – | – | – | – | – | – | – | –
C=CCn1ncc(C2CCCNC2)n1 (single isomer, unassigned; (+)) [listing 2 of 2 here] | – | – | – | – | 4.2 | 1.6 | – | – | – | > 260 | > 260 | > 260
C#CCn1ncc(C2CCCNC2)n1 (racemic) [listing 2 of 2 here] | 0.32 | 0.13 | 0.0025 | 0.084 | – | – | – | – | – | – | – | –
CCCN1CCC=C(c2nnn(CC)n2)C1 | – | – | 0.45 | 0.9 | – | – | – | – | – | – | – | –
CC1=C(c2nnn(C)n2)CNCC1 | – | – | 0.57 | 0.96 | – | – | – | – | – | – | – | –
C#CCn1nnc(C2CCCNC2)n1 (racemic) | – | – | 0.031 | 0.26 | – | – | – | – | – | – | – | –
Cn1nnc(C2=CCCNC2)n1 | – | – | 0.0045 | 1.35 | – | – | – | – | – | – | – | –
C#CCn1ncc(C2CCCNC2)n1 (single isomer, unassigned; (+)) [listing 1 of 2 here] | 0.23 | 0.03 | 0.0052 | 0.17 | – | – | – | – | – | – | – | –
CCCCn1ncc(C2=CCCN(C)C2)n1 | 0.048 | 0.037 | 0.0025 | 0.013 | 19 | 2.8 | – | – | – | – | – | –
CCn1ncc(C2CCCNC2)n1 (racemic) | 0.53 | 0.28 | 0.011 | 0.26 | 48 | 1.1 | – | – | – | – | – | –
CCCCCCCCn1nnc(C2=CCCN(C)C2)n1 | 0.038 | 0.075 | 0.071 | 0.027 | 0.5 | 2.8 | – | – | – | – | – | –
C#CCn1ncc(C2CCCNC2)n1 (single isomer, unassigned; (+)) [listing 2 of 2 here] | – | – | – | – | 44 | 0.2 | – | – | – | 32 | 7 | 23
